How the values were obtained:
[1] = Cmax in Sprague-Dawley rat at 4 mg/kg, po by LC/MS/MS analysis; type: ADME, organism-based; set-up: dose 4 mg/kg, route oral; settings: in vivo
Method in brief: (§1)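 Three male SD rats (180–240 g) dosed orally, 4 mg/kg, dosing volume 5 mL/kg. Blood sampled at 2, 5, 15, 30 min and 1, 2, 4, 6, 8, 10, 24 h, centrifuged 4000 rpm 5 min at 4 °C. Plasma analysed after protein precipitation by LC/MS/MS in SRM mode with internal standard. Parameters from concentration–time data by noncompartmental analysis.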

[2] = Tmax in Sprague-Dawley rat at 4 mg/kg, po by LC/MS/MS analysis; type: ADME, organism-based; settings: in vivo; method in brief: as §1
[3] = AUClast in Sprague-Dawley rat at 4 mg/kg, po by LC/MS/MS analysis; type: ADME, organism-based; set-up: dose 4 mg/kg, route oral, time 0 - last; settings: in vivo; method in brief: as §1
[4] = Clearance in Sprague-Dawley rat at 4 mg/kg, po by LC/MS/MS analysis; type: ADME, organism-based; settings: in vivo; method in brief: as §1
[5] = Half life in Sprague-Dawley rat at 4 mg/kg, po by LC/MS/MS analysis; type: ADME, organism-based; settings: in vivo; method in brief: as §1
[6] = target: T1, Tyrosine-protein kinase BTK (Homo sapiens, UniProt Q06187); assay: Inhibition of recombinant human His-tagged full length BTK expressed in baculovirus using biotin labeled peptide substrate after 1 hr by HRTF kinase/TR-FRET assay
[7] = target: T1, Tyrosine-protein kinase BTK; assay: Inhibition of BTK in human Ramos cells assessed as inhibition of anti human IgM-induced calcium influx preincubated for 20 mins in dark followed by anti human IgM induction for 8 mins by FLIPR assay; type: cell-based

T1 sequence (Q06187 whole entry): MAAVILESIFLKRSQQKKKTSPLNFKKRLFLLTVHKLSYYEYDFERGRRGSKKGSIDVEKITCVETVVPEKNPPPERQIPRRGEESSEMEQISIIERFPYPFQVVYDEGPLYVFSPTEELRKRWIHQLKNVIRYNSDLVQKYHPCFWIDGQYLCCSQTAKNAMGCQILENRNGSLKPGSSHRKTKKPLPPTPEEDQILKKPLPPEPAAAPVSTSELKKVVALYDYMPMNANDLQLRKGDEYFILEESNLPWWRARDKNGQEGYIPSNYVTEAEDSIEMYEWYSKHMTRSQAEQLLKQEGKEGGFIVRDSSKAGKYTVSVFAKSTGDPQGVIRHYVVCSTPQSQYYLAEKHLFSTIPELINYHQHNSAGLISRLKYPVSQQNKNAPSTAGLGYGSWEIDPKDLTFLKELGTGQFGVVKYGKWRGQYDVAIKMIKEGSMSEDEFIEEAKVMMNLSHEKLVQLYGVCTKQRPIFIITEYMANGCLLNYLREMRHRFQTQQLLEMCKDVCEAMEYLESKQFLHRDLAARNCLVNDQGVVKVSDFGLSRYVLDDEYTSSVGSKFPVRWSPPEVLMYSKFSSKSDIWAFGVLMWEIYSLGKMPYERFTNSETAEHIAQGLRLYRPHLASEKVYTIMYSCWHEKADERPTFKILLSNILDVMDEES

Compound | Cmax [1] [ng/mL] | Tmax [2] [h] | AUC(0-t) [3] [ng·h/mL] | CL/F [4] [mL/min/kg] | half-life [5] [h] | IC50 [6] [nM] | IC50 [7] [nM]
CN1CCN(c2ccc(Nc3cc(-c4cccc(-n5ccc6cc(C7CC7)cc(F)c6c5=O)c4CO)cn(C)c3=O)nc2)CC1 | 134 | 4 | 1050 | 53.3 | 4.4 | – | –
CN(C)C(=O)N1CC=C(c2cc3c(-c4cccc(-n5ccc6cc(C7CC7)cc(F)c6c5=O)c4CO)ncnc3[nH]2)CC1 | 422 | 0.8 | 1790 | 43.3 | 5.4 | – | –
O=C(N1CC=C(c2cc3c(-c4cccc(-n5ccc6cc(C7CC7)cc(F)c6c5=O)c4CO)ccnc3[nH]2)CC1)N1CCOCC1 | – | – | – | – | – | 7.3 | 42
O=c1c2c(F)cc(C3CC3)cc2ccn1-c1cccc(-c2ccnc3[nH]c(C4=CCN(C5COC5)CC4)cc23)c1CO | – | – | – | – | – | 31.4 | 3
CN(C)S(=O)(=O)N1CC=C(c2cc3c(-c4cccc(-n5ccc6cc(C7CC7)cc(F)c6c5=O)c4CO)ccnc3[nH]2)CC1 | – | – | – | – | – | 9.7 | 27
CC(=O)N1CC=C(c2cc3c(-c4cccc(-n5ccc6cc(C7CC7)cc(F)c6c5=O)c4CO)ccnc3[nH]2)CC1 | – | – | – | – | – | 6.7 | 12
CN(C)C(=O)N1CC=C(c2cc3c(-c4cccc(-n5ccc6cc(C7CC7)cc(F)c6c5=O)c4CO)cccc3[nH]2)CC1 | – | – | – | – | – | > 5000 | > 5000
CN(C)C(=O)N1CC=C(c2cc3c(-c4cccc(-n5ccc6cc(C7CC7)cc(F)c6c5=O)c4CO)ccnc3[nH]2)CC1 | 739 | 1.9 | 3420 | 20 | 8.9 | 6 | 14
CN(C)C(=O)c1ccc(-c2nc3c(-c4cccc(-n5ccc6cc(C7CC7)cc(F)c6c5=O)c4CO)ccnc3[nH]2)cc1 | – | – | – | – | – | 33.3 | 92.7
CS(=O)(=O)N1CC=C(c2cc3c(-c4cccc(-n5ccc6cc(C7CC7)cc(F)c6c5=O)c4CO)ccnc3[nH]2)CC1 | – | – | – | – | – | 7.1 | 410
O=C(C1CC1)N1CC=C(c2cc3c(-c4cccc(-n5ccc6cc(C7CC7)cc(F)c6c5=O)c4CO)ccnc3[nH]2)CC1 | – | – | – | – | – | 10.4 | 16

Now from value to molecule:

Cmax [1] [ng/mL] | Tmax [2] [h] | AUC(0-t) [3] [ng·h/mL] | CL/F [4] [mL/min/kg] | half-life [5] [h] | IC50 [6] [nM] | IC50 [7] [nM] | Compound
– | – | – | – | – | 68.3 | 196 | COc1ccc(-c2cc3c(-c4cccc(-n5ccc6cc(C7CC7)cc(F)c6c5=O)c4CO)ccnc3[nH]2)cn1
– | – | – | – | – | 38 | 52 | O=C(c1ccc(-c2cc3c(-c4cccc(-n5ccc6cc(C7CC7)cc(F)c6c5=O)c4CO)ccnc3[nH]2)cc1)N1CCCCC1
– | – | – | – | – | 110 | 2410 | Nc1cccc(-c2cc3c(-c4cccc(-n5ccc6cc(C7CC7)cc(F)c6c5=O)c4CO)ccnc3[nH]2)c1
– | – | – | – | – | 21.3 | 32 | CC(=O)c1ccc(-c2cc3c(-c4cccc(-n5ccc6cc(C7CC7)cc(F)c6c5=O)c4CO)ccnc3[nH]2)cc1
– | – | – | – | – | 39.8 | 110 | O=c1c2c(F)cc(C3CC3)cc2ccn1-c1cccc(-c2ccnc3[nH]c(-c4ccc(O)cc4)cc23)c1CO
– | – | – | – | – | 20.6 | 9.5 | Cn1ccc(-c2cc3c(-c4cccc(-n5ccc6cc(C7CC7)cc(F)c6c5=O)c4CO)ccnc3[nH]2)n1
– | – | – | – | – | 18.1 | 69 | O=c1c2c(F)cc(C3CC3)cc2ccn1-c1cccc(-c2ccnc3[nH]c(-c4ccc(CN5CCOCC5)cc4)cc23)c1CO
– | – | – | – | – | 78.1 | 69 | CC(=O)c1cc(-c2cc3c(-c4cccc(-n5ccc6cc(C7CC7)cc(F)c6c5=O)c4CO)ccnc3[nH]2)cs1
– | – | – | – | – | 27.3 | 56.3 | COc1ccc(-c2cc3c(-c4cccc(-n5ccc6cc(C7CC7)cc(F)c6c5=O)c4CO)ccnc3[nH]2)cc1
– | – | – | – | – | 12.1 | 94.2 | CN(C)C(=O)c1ccc(-c2cc3c(-c4cccc(-n5ccc6cc(C7CC7)cc(F)c6c5=O)c4CO)ccnc3[nH]2)cc1
– | – | – | – | – | 28.3 | 3 | O=c1c2c(F)cc(C3CC3)cc2ccn1-c1cccc(-c2ccnc3[nH]c(C4=CCNCC4)cc23)c1CO
– | – | – | – | – | 395 | 213 | Cc1cc2c(-c3cccc(-n4ccc5cc(C6CC6)cc(F)c5c4=O)c3CO)ccnc2[nH]1

— ChEMBL document CHEMBL4000147, “Pyrrolo[2,3-b]pyridine derivatives as potent Bruton's tyrosine kinase inhibitors” (Bioorg Med Chem, 2015)
